Experiments:
D(1A) dopamine receptor = D(1A) dopamine receptor (Rattus norvegicus, UniProt P18901)
D(2) dopamine receptor = D(2) dopamine receptor (Rattus norvegicus, UniProt P61169); assay: Binding affinity against Dopamine receptor D2 from rat striatal membranes, using [3H]sulpiride as radioligand.
How it was run: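 Rat (male Sprague–Dawley, 200–250 g) caudate putamen membranes, freshly prepared in 50 mM Tris pH 7.4 and washed by centrifugation. Incubation with 3 nM [³H]sulpiride (final) for 30 min at 37 °C, in triplicate. Nonspecific binding defined with 10 μM sulpiride. Filtration, scintillation counting, Ki by LIGAND; at least three determinations.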

Sequence of D(2) dopamine receptor (P61169 whole entry): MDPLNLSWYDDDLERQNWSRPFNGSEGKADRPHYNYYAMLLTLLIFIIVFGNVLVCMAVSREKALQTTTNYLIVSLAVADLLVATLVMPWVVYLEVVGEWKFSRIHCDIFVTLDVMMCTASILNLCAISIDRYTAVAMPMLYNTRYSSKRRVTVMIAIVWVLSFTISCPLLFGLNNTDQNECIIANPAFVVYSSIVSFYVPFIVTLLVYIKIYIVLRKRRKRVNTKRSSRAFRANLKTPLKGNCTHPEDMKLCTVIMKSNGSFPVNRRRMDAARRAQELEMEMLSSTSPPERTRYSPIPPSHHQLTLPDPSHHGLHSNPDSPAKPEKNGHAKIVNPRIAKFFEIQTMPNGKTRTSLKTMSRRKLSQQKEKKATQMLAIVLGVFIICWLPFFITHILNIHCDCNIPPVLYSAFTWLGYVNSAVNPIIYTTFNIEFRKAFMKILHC
Sequence of D(1A) dopamine receptor (P18901 whole entry): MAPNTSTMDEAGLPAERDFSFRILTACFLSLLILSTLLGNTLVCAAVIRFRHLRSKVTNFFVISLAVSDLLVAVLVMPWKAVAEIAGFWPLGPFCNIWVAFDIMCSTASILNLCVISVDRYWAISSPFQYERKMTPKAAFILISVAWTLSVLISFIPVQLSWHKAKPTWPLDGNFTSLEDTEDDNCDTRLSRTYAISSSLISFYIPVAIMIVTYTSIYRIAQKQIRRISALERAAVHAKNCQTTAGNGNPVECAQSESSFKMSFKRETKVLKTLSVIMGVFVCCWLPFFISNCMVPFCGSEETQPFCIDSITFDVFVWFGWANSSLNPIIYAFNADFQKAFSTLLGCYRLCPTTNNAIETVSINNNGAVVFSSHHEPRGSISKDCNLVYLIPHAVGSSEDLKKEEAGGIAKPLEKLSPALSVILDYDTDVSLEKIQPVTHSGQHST

| SMILES | Ki (D(1A) dopamine receptor) | Ki (D(2) dopamine receptor) |
| --- | --- | --- |
| CNCCCCCCN1CCc2cc(Cl)c(O)cc2C(c2ccccc2)C1 (centres undefined) | 0.0757 µM | 3.57 µM |
| CN(C)CCCCCCN1CCc2cc(Cl)c(O)cc2C(c2ccccc2)C1 (centres undefined) | 0.0493 µM | 3.45 µM |
| CN(C)CCCCN1CCc2cc(Cl)c(O)cc2C(c2ccccc2)C1 (centres undefined) | 0.811 µM | 4.13 µM |
| CCCCN1CCc2cc(Cl)c(O)cc2C(c2ccccc2)C1 (centres undefined) | 0.634 µM | 2.36 µM |
| COc1cc2c(cc1Cl)CCN(CCCCN(C)C)CC2c1ccccc1 (centres undefined) | > 10 µM | 9.15 µM |
| COc1cc2c(cc1OC)C(c1ccccc1)CN(CCCCN(C)C)CC2 (centres undefined) | > 10 µM | > 10 µM |
| NCCCCN1CCc2cc(Cl)c(O)cc2C(c2ccccc2)C1 (centres undefined) | 0.075 µM | 4.28 µM |
| CN(C)CCCCN1CCc2cc(Br)c(O)cc2C(c2ccccc2)C1 (centres undefined) | 1.49 µM | > 10 µM |
| COc1cc2c(cc1Br)CCN(CCCCN(C)C)CC2c1ccccc1 (centres undefined) | > 10 µM | 2.49 µM |
| CN(C)CCCCN1CCc2cc(O)c(O)cc2C(c2ccccc2)C1 (centres undefined) | 4.82 µM | > 10 µM |
| O=CNCCCCCCN1CCc2cc(Cl)c(O)cc2C(c2ccccc2)C1 (centres undefined) | 0.553 µM | 2.03 µM |
| NCCCCCCN1CCc2cc(Cl)c(O)cc2C(c2ccccc2)C1 (centres undefined) | 0.321 µM | 2.49 µM |
| BC#N.CN(C)CCCCCCN1CCc2cc(Cl)c(O)cc2C(c2ccccc2)C1 (centres undefined) | 0.142 µM |  |
| NCCCC(=O)N1CCc2cc(Cl)c(O)cc2C(c2ccccc2)C1 (centres undefined) | 0.607 µM | 7.41 µM |
| CNCCCCN1CCc2cc(Cl)c(O)cc2C(c2ccccc2)C1 (centres undefined) | 0.106 µM | > 10 µM |

From ChEMBL document CHEMBL1128644, “(+/-)-(N-alkylamino)benzazepine analogs: novel dopamine D1 receptor antagonists” (J Med Chem, 1995)
